Test results from ChEMBL document CHEMBL5154715, “Phenolic Lipids Derived from Cashew Nut Shell Liquid to Treat Metabolic Diseases” (J Med Chem, 2022).
The source made the active and inactive calls. The rule behind the calls is not given here.

Target: T1, Peroxisome proliferator-activated receptor alpha (Mus musculus) (UniProt P23204)
T1 sequence (whole entry): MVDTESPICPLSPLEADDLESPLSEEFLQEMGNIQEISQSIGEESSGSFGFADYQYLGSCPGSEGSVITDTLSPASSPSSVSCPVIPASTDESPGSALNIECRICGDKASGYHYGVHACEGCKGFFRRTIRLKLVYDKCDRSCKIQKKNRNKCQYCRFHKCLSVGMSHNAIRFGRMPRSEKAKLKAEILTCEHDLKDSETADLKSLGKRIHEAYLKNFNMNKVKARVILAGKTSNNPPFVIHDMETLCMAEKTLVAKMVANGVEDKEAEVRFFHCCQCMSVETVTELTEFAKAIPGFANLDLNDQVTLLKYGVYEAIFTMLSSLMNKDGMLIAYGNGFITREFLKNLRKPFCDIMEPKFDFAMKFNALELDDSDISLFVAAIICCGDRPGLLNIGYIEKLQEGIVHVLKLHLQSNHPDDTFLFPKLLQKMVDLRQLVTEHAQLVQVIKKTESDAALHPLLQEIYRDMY
Test: Agonist activity at human PPARalpha in mouse hepatocytes assessed as induction of cd36 mRNA expression at 50 uM incubated for 16 hrs by quantitative real-time PCR analysis
Assay type: cell-based
Conditions: Hepatocyte, filed as agonist
Outline: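 Collagenase-perfused mouse primary hepatocytes from WT mice, plated 2 h in attachment medium, overnight in M199 with 5% charcoal-stripped FBS and 1 nM insulin. Treated next day in serum-free M199 with 50 μM compound for 16 h. RNA qPCR (SYBR Green), comparative Ct method.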

## CCCCCCCCCCCCCCCc1cccc(OC(C)(C)C(=O)O)c1
  Activity: Active
